In PubChem BioAssay AID2465 (Broad Institute, 2010):
In all, about 24,000 compounds went through this assay and fewer than 10 were called active. Rule as the data show it: active = caspase activation above about 5.9%; inconclusive = no clear call, values can overlap the other calls; inactive = below about 2.2%. Only a sample is shown.

assay: Bcl2-A1 antagonists releasing BIM, apoptosis – cell-based, luminescence, HTS, two replicates, primary screen (AID 2465); settings: MEF A1-2A-BIM cells, caspase-Glo luminescence, 3 h; hits give high values; percent of clofoctol response, DMSO zero; concentration not given here
In short: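 System: mouse embryonic fibroblasts co-expressing A1 and BIM (A1-2A-BIM), primed for A1 dependence; amount: 2500 cells/well; doses: 50 nL pinned compound; schedule: cells settled overnight, compound exposure 3 h at 37 °C, 5% CO2; detection: Caspase-Glo 3/7 luminescence, 1 h at room temperature; read-out: Caspase-3/7 activation, seen as rise in luminescence signal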

Caspase activation, inactive:
C[C@@H]1CCCCO[C@H](CN(C)Cc2ccc(C(F)(F)F)cc2)[C@@H](C)CN([C@@H](C)CO)C(=O)c2cc(NC(=O)c3ccncc3)ccc2O1 -0.085%, C[C@@H]1CCCCO[C@@H](CN(C)S(=O)(=O)c2ccc(F)cc2)[C@@H](C)CN([C@@H](C)CO)C(=O)c2cc(NC(=O)Nc3ccc4c(c3)OCO4)ccc2O1 -0.312%, C[C@H]1CN([C@@H](C)CO)C(=O)Cc2cc(NC(=O)Cn3cnnn3)ccc2O[C@H]1CN(C)CC1CC1 -0.754%, Cc1ccc(S(=O)(=O)N(C)C[C@H]2OCCCC[C@H](C)Oc3ccc(N(C)C)cc3C(=O)N([C@H](C)CO)C[C@@H]2C)cc1 0.228%, C[C@@H]1CN([C@H](C)CO)C(=O)c2cc(NS(=O)(=O)c3ccccc3)ccc2O[C@H]1CN(C)S(=O)(=O)c1cccs1 -0.323%, COc1ccc(S(=O)(=O)Nc2ccc3c(c2)C(=O)N([C@H](C)CO)C[C@@H](C)[C@@H](CN(C)CC2CCCCC2)O3)cc1 -0.24%, CC(C)NC(=O)N(C)C[C@@H]1Oc2ccc(NC(=O)Cn3cnnn3)cc2CC(=O)N([C@H](C)CO)C[C@H]1C 1.87%, COc1cc(OC)c(/C=N/NC(=O)CCCCCCC(=O)Nc2ccccc2O)c(OC)c1 -0.41%, C[C@@H]1CCCCO[C@@H](CN(C)Cc2ccncc2)[C@@H](C)CN([C@H](C)CO)C(=O)c2cc(NS(=O)(=O)c3cccs3)ccc2O1 -0.367%, C[C@@H]1CN([C@H](C)CO)C(=O)Cc2cc(NC(=O)Nc3ccc4c(c3)OCO4)ccc2O[C@H]1CN(C)Cc1ccc(C(F)(F)F)cc1 1.47%, COc1ccc(S(=O)(=O)N(C)C[C@@H]2OCCCC[C@H](C)Oc3ccc(NC(=O)Nc4ccccc4)cc3C(=O)N([C@@H](C)CO)C[C@H]2C)cc1 0.213%, C[C@@H]1CN([C@@H](C)CO)C(=O)CCCn2nncc2CO[C@H]1CN(C)C(=O)CCCN(C)C -0.0755%, COc1ccc(NC(=O)Nc2ccc3c(c2)C(=O)N([C@@H](C)CO)C[C@@H](C)[C@@H](CN(C)S(=O)(=O)c2ccc(C)cc2)OCCCC[C@H](C)O3)cc1 -0.213%, COc1ccc(S(=O)(=O)Nc2ccc3c(c2)CC(=O)N([C@@H](C)CO)C[C@H](C)[C@@H](CN(C)Cc2ccc(C(=O)O)cc2)O3)cc1 1%, C[C@H](CO)N1C[C@H](C)[C@@H](CN(C)Cc2ccc(-c3ccccc3)cc2)Oc2ccc(NC(=O)CCCN(C)C)cc2CC1=O 0.389%, C[C@@H]1CCCCO[C@@H](CN(C)C(=O)C2CCCCC2)[C@H](C)CN([C@H](C)CO)C(=O)c2cc(NC(=O)CCC(F)(F)F)ccc2O1 -0.546%, COc1ccc(S(=O)(=O)N(C)C[C@@H]2Oc3ccc(NC(=O)C4CC4)cc3CC(=O)N([C@@H](C)CO)C[C@H]2C)cc1 -0.0568%, C[C@@H]1CN([C@H](C)CO)C(=O)c2cc(NC(=O)NC3CCCCC3)ccc2O[C@@H](C)CCCCO[C@H]1CN(C)C(=O)Nc1ccccc1 -0.462%, C[C@H](CO)N1C[C@H](C)[C@@H](CN(C)Cc2ccc(C(=O)O)cc2)OCCCC[C@H](C)Oc2ccc(NC(=O)c3ccccc3)cc2C1=O -0.0294%, Cc1noc(C)c1NC(=O)Nc1ccc2c(c1)CC(=O)N([C@@H](C)CO)C[C@@H](C)[C@H](CN(C)C(=O)NC1CCCCC1)O2 -0.291%, Cc1ccc(S(=O)(=O)Nc2ccc3c(c2)C(=O)N([C@@H](C)CO)C[C@@H](C)[C@@H](CN(C)Cc2ccc(C(F)(F)F)cc2)OCCCC[C@@H](C)O3)cc1 0.898%, CNC[C@H]1OCCCC[C@H](C)Oc2ccc(NS(=O)(=O)c3ccc(Cl)cc3)cc2C(=O)N([C@@H](C)CO)C[C@@H]1C -0.41%, COc1ccc(NC(=O)N(C)C[C@@H]2Oc3ccc(NC(=O)CCN4CCOCC4)cc3C(=O)N([C@@H](C)CO)C[C@H]2C)cc1 0.238%, C[C@@H]1CCCCO[C@H](CN(C)Cc2ccccc2)[C@H](C)CN([C@H](C)CO)C(=O)c2cc(NS(=O)(=O)c3ccc(Cl)cc3)ccc2O1 -0.0813%, C[C@H](CO)N1C[C@H](C)[C@H](CN(C)S(=O)(=O)c2ccccc2)Oc2c(NC(=O)CCCCCC(=O)Nc3ccccc3N)cccc2C1=O -0.28%, C[C@H](CO)N1C[C@H](C)[C@H](CN(C)S(C)(=O)=O)Oc2ccc(NC(=O)c3ccncc3)cc2CC1=O -0.8%, C[C@H]1CN([C@@H](C)CO)C(=O)CCCn2cc(nn2)CO[C@H]1CN(C)C(=O)Nc1cccc(C(F)(F)F)c1 -0.271%, COc1ccc(NC(=O)Nc2ccc3c(c2)C(=O)N([C@@H](C)CO)C[C@H](C)[C@@H](CN(C)C(=O)Nc2cccc4ccccc24)OCCCC[C@@H](C)O3)cc1 0.279%, C[C@H](CO)N1C[C@H](C)[C@@H](CN(C)S(=O)(=O)c2ccccc2)Oc2ccc(NC(=O)Nc3ccc(F)cc3)cc2CC1=O -0.112%, C[C@@H]1CN([C@H](C)CO)C(=O)c2cc(NC(=O)C3CCCCC3)ccc2O[C@H]1CN(C)C(=O)Nc1ccccc1 -0.382%, C[C@H]1CN([C@@H](C)CO)C(=O)CCCn2cc(nn2)CO[C@@H]1CN(C)C(=O)Nc1ccccc1 0.231%, COc1ccc(NC(=O)N(C)C[C@@H]2Oc3ccc(NS(=O)(=O)c4ccc(Cl)cc4)cc3C(=O)N([C@H](C)CO)C[C@@H]2C)cc1 0.258%, C[C@@H]1CN([C@@H](C)CO)C(=O)CCCn2cc(nn2)CO[C@@H]1CN(C)Cc1ccccc1C(=O)O 0.264%, O=C(CCCCC(=O)N/N=C/c1ccc[nH]1)NO -0.0327%, COc1ccc(NC(=O)N(C)C[C@H]2OCCCC[C@@H](C)Oc3ccc(NS(=O)(=O)c4ccc(F)cc4)cc3C(=O)N([C@@H](C)CO)C[C@@H]2C)cc1 -0.991%, COC(=O)CCCCCCC(=O)N/N=C/c1cccs1 0.382%, C[C@H](CO)N1C[C@H](C)[C@H](CN(C)C(=O)Nc2cccc3ccccc23)OCCCC[C@H](C)Oc2ccc(NC(=O)Nc3ccc4c(c3)OCO4)cc2C1=O 0.835%, Cc1noc(C)c1S(=O)(=O)Nc1ccc2c(c1)C(=O)N([C@@H](C)CO)C[C@H](C)[C@H](CN(C)CC1CCCCC1)OCCCC[C@H](C)O2 -0.748%, C[C@@H]1CN([C@@H](C)CO)C(=O)c2cc(NS(=O)(=O)c3cccs3)ccc2O[C@@H](C)CCCCO[C@@H]1CN(C)C(=O)NC1CCCCC1 -0.476%, Cc1ccc(S(=O)(=O)N(C)C[C@H]2Oc3c(NC(=O)c4ccc(-c5nccs5)cc4)cccc3C(=O)N([C@H](C)CO)C[C@H]2C)cc1 -0.882%, Cc1ccc(S(=O)(=O)N(C)C[C@H]2OCCCC[C@@H](C)Oc3ccc(NC(=O)NC4CCCCC4)cc3C(=O)N([C@H](C)CO)C[C@@H]2C)cc1 -0.124%, C[C@@H]1CN([C@H](C)CO)C(=O)c2cc(NC(=O)Nc3ccc(F)cc3)ccc2O[C@@H]1CN(C)Cc1ccc(Cl)c(Cl)c1 0.0143%, C[C@H]1CN([C@@H](C)CO)C(=O)c2cccc(NS(=O)(=O)c3cccs3)c2O[C@H]1CN(C)Cc1ccc(C(=O)Nc2ccccc2N)cc1 -0.485%, C[C@@H]1CN([C@H](C)CO)C(=O)Cc2cc(NC(=O)Nc3ccc4c(c3)OCO4)ccc2O[C@@H]1CN(C)Cc1ccc(C(=O)Nc2ccccc2N)cc1 -1.67%, O=C(CCCCCC(=O)N/N=C/c1ccc[nH]1)NO -0.622%, C[C@@H]1CCCCO[C@@H](CN(C)Cc2ccc3c(c2)OCO3)[C@@H](C)CN([C@@H](C)CO)C(=O)c2cc(NC(=O)C3CCCCC3)ccc2O1 1.06%, Cc1noc(C)c1NC(=O)N(C)C[C@@H]1OCCCC[C@H](C)Oc2ccc(NC(=O)NC3CCCCC3)cc2C(=O)N([C@H](C)CO)C[C@H]1C -1.23%, Cc1noc(C)c1S(=O)(=O)N(C)C[C@H]1OCCCC[C@@H](C)Oc2ccc(NC(=O)c3ccccc3)cc2C(=O)N([C@@H](C)CO)C[C@H]1C 0.679%, C[C@@H]1CCCCO[C@@H](CN(C)Cc2ccncc2)[C@H](C)CN([C@H](C)CO)C(=O)c2cc(NC(=O)NC3CCCCC3)ccc2O1 0.887%, C[C@@H]1CCCCO[C@@H](CN(C)C(=O)C2CCCCC2)[C@H](C)CN([C@H](C)CO)C(=O)c2cc(NC(=O)c3ccccc3)ccc2O1 -0.0371%, CNC[C@@H]1Oc2ccc(NC(=O)C3CCCCC3)cc2CC(=O)N([C@@H](C)CO)C[C@H]1C -2%, Cc1noc(C)c1NC(=O)Nc1ccc2c(c1)CC(=O)N([C@@H](C)CO)C[C@H](C)[C@H](CN(C)S(=O)(=O)c1c(C)noc1C)O2 -0.264%, C[C@@H]1CN([C@H](C)CO)C(=O)Cc2cc(NC(=O)C3CCCCC3)ccc2O[C@H]1CN(C)S(=O)(=O)c1ccc(Cl)cc1 -0.597%, Cc1noc(C)c1NC(=O)N(C)C[C@H]1OCCCC[C@H](C)Oc2ccc(NC(=O)Cc3ccccc3)cc2C(=O)N([C@H](C)CO)C[C@@H]1C -0.000815%
